The source made the active and inactive calls. The rule behind the calls is not given here.
What was measured:
[1] = Cell cycle arrest in human NTUB1 cells assessed as accumulation at G2/M phase at 20 uM after 24 hrs using propidium iodide staining by flow cytometry; format: functional, cell-based
How it was run: (§1)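 NTUB1 cells plated at 8 × 10⁵ per 10 cm dish and exposed to compound for 24 or 48 h; untreated controls got medium alone. Cells trypsinized, PBS-washed and fixed overnight in ice-cold MeOH at −20 °C, then stained with 50 µg/mL propidium iodide plus RNase A. DNA content was read by flow cytometry, with apoptosis taken as sub-G1 accumulation. Three independent experiments.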

NTUB1 [2] = experiment: Increase in intracellular reactive oxygen species level in human NTUB1 cells at 20 uM after 24 hrs by DCFH-DA staining; format: functional, cell-based
How it was run: (§2)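 NTUB1 cells treated for 24 or 48 h, with or without 1 mM N-acetylcysteine. DCFH-DA (10 µM) added 30 min before harvest; cells then trypsinized, PBS-washed, and DCF green fluorescence read at once by flow cytometry through a 525 nm band-pass filter. Three independent experiments.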

A549 = experiment: Cytotoxicity against human A549 cells at 50 uM after 72 hrs by MTT assay; format: functional, cell-based
How it was run: (§3)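 Cells grown in RPMI 1640 with 10% FBS, penicillin/streptomycin and 2 mM L-glutamine at 37 °C under 5% CO₂. Seeded 1800 cells/well, left overnight, then given graded compound concentrations for 72 h; compounds diluted from DMSO, 0.1% DMSO in medium and in controls. MTT 2 mg/mL in PBS for 3 h, formazan dissolved in DMSO, absorbance 540 nm. Viability given as % of control; IC50 by median-effect analysis, mean ± SD.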

NTUB1 [3] = experiment: Increase in intracellular reactive oxygen species level in human NTUB1 cells at 20 uM after 48 hrs in presence of 1 mM N-acetyl-cysteine by DCFH-DA staining; format: functional, cell-based; how it was run: as §2
NTUB1 [4] = experiment: Increase in intracellular reactive oxygen species level in human NTUB1 cells at 50 uM after 24 hrs in presence of 1 mM N-acetyl-cysteine by DCFH-DA staining; format: functional, cell-based; how it was run: as §2
[5] = Cell cycle arrest in human NTUB1 cells assessed as accumulation at S phase at 50 uM after 48 hrs using propidium iodide staining by flow cytometry; format: functional, cell-based; how it was run: as §1
[6] = Induction of apoptosis in human NTUB1 cells assessed as accumulation at subG1 phase at 20 uM after 24 hrs using propidium iodide staining by flow cytometry; format: functional; how it was run: as §1
[7] = Induction of apoptosis in human NTUB1 cells assessed as accumulation at subG1 phase at 50 uM after 24 hrs using propidium iodide staining by flow cytometry; format: functional; how it was run: as §1
[8] = Cell cycle arrest in human NTUB1 cells assessed as accumulation at G1 phase at 50 uM after 24 hrs using propidium iodide staining by flow cytometry; format: functional, cell-based; how it was run: as §1
[9] = Induction of apoptosis in human NTUB1 cells assessed as accumulation at subG1 phase at 50 uM after 48 hrs using propidium iodide staining by flow cytometry; format: functional; how it was run: as §1
[10] = Cell cycle arrest in human NTUB1 cells assessed as accumulation at G1 phase at 20 uM after 24 hrs using propidium iodide staining by flow cytometry; format: functional, cell-based; how it was run: as §1
[11] = Induction of apoptosis in human NTUB1 cells assessed as accumulation at subG1 phase at 20 uM after 48 hrs using propidium iodide staining by flow cytometry; format: functional; how it was run: as §1
[12] = Cell cycle arrest in human NTUB1 cells assessed as accumulation at G2/M phase at 50 uM after 24 hrs using propidium iodide staining by flow cytometry; format: functional, cell-based; how it was run: as §1
NTUB1 [13] = experiment: Increase in intracellular reactive oxygen species level in human NTUB1 cells at 50 uM after 24 hrs by DCFH-DA staining; format: functional, cell-based; how it was run: as §2
[14] = Cell cycle arrest in human NTUB1 cells assessed as accumulation at G2/M phase at 50 uM after 48 hrs using propidium iodide staining by flow cytometry; format: functional, cell-based; how it was run: as §1
[15] = Cell cycle arrest in human NTUB1 cells assessed as accumulation at G1 phase at 20 uM after 48 hrs using propidium iodide staining by flow cytometry; format: functional, cell-based; how it was run: as §1
NTUB1 [16] = experiment: Increase in intracellular reactive oxygen species level in human NTUB1 cells at 50 uM after 48 hrs by DCFH-DA staining; format: functional, cell-based; how it was run: as §2
[17] = Cell cycle arrest in human NTUB1 cells assessed as accumulation at S phase at 50 uM after 24 hrs using propidium iodide staining by flow cytometry; format: functional, cell-based; how it was run: as §1
[18] = Cell cycle arrest in human NTUB1 cells assessed as accumulation at G2/M phase at 20 uM after 48 hrs using propidium iodide staining by flow cytometry; format: functional, cell-based; how it was run: as §1
NTUB1 [19] = experiment: Increase in intracellular reactive oxygen species level in human NTUB1 cells at 50 uM after 48 hrs in presence of 1 mM N-acetyl-cysteine by DCFH-DA staining; format: functional, cell-based; how it was run: as §2
[20] = Cell cycle arrest in human NTUB1 cells assessed as accumulation at S phase at 20 uM after 24 hrs using propidium iodide staining by flow cytometry; format: functional, cell-based; how it was run: as §1
NTUB1 [21] = experiment: Increase in intracellular reactive oxygen species level in human NTUB1 cells at 20 uM after 48 hrs by DCFH-DA staining; format: functional, cell-based; how it was run: as §2
[22] = Cell cycle arrest in human NTUB1 cells assessed as accumulation at S phase at 20 uM after 48 hrs using propidium iodide staining by flow cytometry; format: functional, cell-based; how it was run: as §1
[23] = Cytotoxicity against human NTUB1 cells after 72 hrs by MTT assay; format: functional, cell-based; details: NTUB1, 72 h; how it was run: as §3
PC-3 = experiment: Cytotoxicity against human PC3 cells at 50 uM after 72 hrs by MTT assay; format: functional, cell-based; how it was run: as §3
Tubulin (Homo sapiens) = Tubulin (Homo sapiens) (UniProt P68371+Q9H4B7+P0DPH7+P68366+Q13509+Q71U36+P04350+Q3ZCM7+P07437+P68363+Q9BQE3+Q6PEY2+Q13885+Q9BVA1+Q9BUF5); experiment: Inhibition of tubulin polymerization in human NTUB1 cells assessed as blockade of microtubule assembly at 50 uM by indirect immunofluorescence staining; format: cell-based
How it was run: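 NTUB1 cells on coverslips were treated for 24 h, then fixed in 2% formaldehyde/PBS for 20 min and in cold methanol (−20 °C) for 3 min. Stained with anti-α-tubulin monoclonal antibody for 3 h at room temperature, then rhodamine-conjugated secondary antibody for 1 h in the dark. Mounted in 80% glycerol/PBS and examined by fluorescence microscopy.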

NTUB1 [24] = experiment: Increase in intracellular reactive oxygen species level in human NTUB1 cells at 20 uM after 24 hrs in presence of 1 mM N-acetyl-cysteine by DCFH-DA staining; format: functional, cell-based; how it was run: as §2
[25] = Cell cycle arrest in human NTUB1 cells assessed as accumulation at G1 phase at 50 uM after 48 hrs using propidium iodide staining by flow cytometry; format: functional, cell-based; how it was run: as §1
[26] = Cell cycle arrest in human NTUB1 cells assessed as accumulation at G2/M phase at 10 uM after 24 hrs using propidium iodide staining by flow cytometry; format: functional, cell-based; how it was run: as §1
[27] = Cell cycle arrest in human NTUB1 cells assessed as accumulation at G1 phase at 10 uM after 24 hrs using propidium iodide staining by flow cytometry; format: functional, cell-based; how it was run: as §1
[28] = Induction of apoptosis in human NTUB1 cells assessed as accumulation at subG1 phase at 40 uM after 24 hrs using propidium iodide staining by flow cytometry; format: functional; how it was run: as §1
[29] = Cell cycle arrest in human NTUB1 cells assessed as accumulation at G1 phase at 40 uM after 48 hrs using propidium iodide staining by flow cytometry; format: functional, cell-based; how it was run: as §1
NTUB1 [30] = experiment: Increase in intracellular reactive oxygen species level in human NTUB1 cells at 40 uM after 24 hrs in presence of 1 mM N-acetyl-cysteine by DCFH-DA staining; format: functional, cell-based; how it was run: as §2
[31] = Cell cycle arrest in human NTUB1 cells assessed as accumulation at G1 phase at 40 uM after 24 hrs using propidium iodide staining by flow cytometry; format: functional, cell-based; how it was run: as §1
NTUB1 [32] = experiment: Increase in intracellular reactive oxygen species level in human NTUB1 cells at 40 uM after 24 hrs by DCFH-DA staining; format: functional, cell-based; how it was run: as §2
[33] = Induction of apoptosis in human NTUB1 cells assessed as accumulation at subG1 phase at 10 uM after 24 hrs using propidium iodide staining by flow cytometry; format: functional; how it was run: as §1
[34] = Cell cycle arrest in human NTUB1 cells assessed as accumulation at S phase at 40 uM after 24 hrs using propidium iodide staining by flow cytometry; format: functional, cell-based; how it was run: as §1
NTUB1 [35] = experiment: Increase in intracellular reactive oxygen species level in human NTUB1 cells at 40 uM after 48 hrs in presence of 1 mM N-acetyl-cysteine by DCFH-DA staining; format: functional, cell-based; how it was run: as §2
NTUB1 [36] = experiment: Increase in intracellular reactive oxygen species level in human NTUB1 cells at 40 uM after 48 hrs by DCFH-DA staining; format: functional, cell-based; how it was run: as §2
[37] = Cell cycle arrest in human NTUB1 cells assessed as accumulation at G2/M phase at 40 uM after 48 hrs using propidium iodide staining by flow cytometry; format: functional, cell-based; how it was run: as §1
[38] = Induction of apoptosis in human NTUB1 cells assessed as accumulation at subG1 phase at 40 uM after 48 hrs using propidium iodide staining by flow cytometry; format: functional; how it was run: as §1
[39] = Cell cycle arrest in human NTUB1 cells assessed as accumulation at S phase at 10 uM after 24 hrs using propidium iodide staining by flow cytometry; format: functional, cell-based; how it was run: as §1
[40] = Cell cycle arrest in human NTUB1 cells assessed as accumulation at G2/M phase at 40 uM after 24 hrs using propidium iodide staining by flow cytometry; format: functional, cell-based; how it was run: as §1
[41] = Cell cycle arrest in human NTUB1 cells assessed as accumulation at S phase at 40 uM after 48 hrs using propidium iodide staining by flow cytometry; format: functional, cell-based; how it was run: as §1

Structure (SMILES): C=C(C)[C@@H]1CC[C@]2(C)[C@H](CC=C3[C@@H]4[C@@H](C)[C@H](C)CC[C@]4(C(=O)O)CC[C@]32C)[C@@]1(C)CCC(=O)O
- Activity [1]: 10.9%
- Activity (NTUB1 [2]): Active
- Activity (A549): Active
- Activity (NTUB1 [3]): Active
- Activity (NTUB1 [4]): inactive
- Activity [5]: 3.05%
- Activity [6]: 21.68%
- Activity [7]: 25.75%
- Activity [8]: 52.2%
- Activity [9]: 14%
- Activity [10]: 41.3%
- Activity [11]: 5.12%
- Activity [12]: 13.1%
- Activity (NTUB1 [13]): Active
- Activity [14]: 11.1%
- Activity [15]: 52.2%
- Activity (NTUB1 [16]): Active
- Activity [17]: 6.9%
- Activity [18]: 16.6%
- Activity (NTUB1 [19]): Active
- Activity [20]: 23.7%
- Activity (NTUB1 [21]): Active
- Activity [22]: 20.6%
- IC50 [23]: 25.5 µM
- Activity (PC-3): Active
- Activity (Tubulin (Homo sapiens)): Active
- Activity (NTUB1 [24]): inactive
- Activity [25]: 66.4%

Structure (SMILES): CC(C)OC(=O)[C@]12CC[C@@H](C)[C@H](C)[C@H]1C1=CC[C@@H]3[C@@]4(C)CC[C@H](O)C(C)(C)[C@@H]4CC[C@@]3(C)[C@]1(C)CC2
- Activity [1]: 9.18%
- Activity [26]: 15.3%
- Activity [27]: 33.9%
- Activity (A549): Active
- Activity (NTUB1 [3]): Active
- Activity [28]: 23.73%
- Activity [29]: 8.53%
- Activity (NTUB1 [30]): inactive
- Activity [31]: 58.1%
- Activity [6]: 23.5%
- Activity (NTUB1 [32]): Active
- Activity [10]: 51%
- Activity [11]: 6.73%
- Activity [33]: 13.8%
- Activity [34]: 4.53%
- Activity (NTUB1 [35]): Active
- Activity [15]: 52.1%
- Activity [18]: 16.2%
- Activity (NTUB1 [36]): Active
- Activity [37]: 1.96%
- Activity [38]: 43.81%
- Activity [20]: 15.8%
- Activity (NTUB1 [21]): Active
- Activity [39]: 31.7%
- Activity [22]: 20.5%
- Activity [40]: 11%
- Activity [41]: 1.31%
- IC50 [23]: 7.97 µM
- Activity (PC-3): Active
